Most compounds without a hit are left out; they make up all but 3.8% or so of the library.
hERG protect – shields human hERG channel from block by proarrhythmic agents. 0.51% of 310,000 active. activation (rescue from dofetilide block), less the hit threshold, % at 10 µM. CHO-hERG, FluxOR thallium flux, dofetilide IC70 present. Q12809;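 active means activation above the mean of controls blocked by dofetilide plus 5 SD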;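 further: thallium influx through hERG after potassium depolarization seen as dye fluorescence rise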
KCNQ1 pot – human KCNQ1 channel potentiation or activation; B-score at 10 µM; CHO-K1 KCNQ1, thallium flux FluxOR fluorescence; stronger effect = higher value; 0.35% of 310,000 active; AID 2648; P51787;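 active means fluorescence ratio B-score, a plate-corrected score, at least three library SD, with initial intensity B-score within 5 SD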
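Assay system: CHO-K1 cells stably expressing KCNQ1. Medium: assay buffer for compound exposure, DMSO matched across wells. Timing: 37 °C overnight plating, 90-min dark dye load, 20-min compound pretreatment. Signal: kinetic FluxOR fluorescence, 10 s baseline plus 110 s post-stimulus.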
KCNK9 block – human KCNK9 channel inhibition | Q9NPC2 | HEK293 KCNK9, FluxOR thallium flux fluorescence; stronger effect = lower value | B-score at 10 µM | 1.2% of 310,000 active | AID 488922;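 active means ratio B-score over 3 SD below the library mean, with starting fluorescence within 5 SD of its mean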;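 further: negative B-score means less thallium flux so channel inhibition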
KCNQ1 inh – blocks the human KCNQ1 potassium channel | B-score at 10 µM | CHO-K1 KCNQ1, FluxOR thallium flux fluorescence; stronger effect = higher value | P51787 | 1.3% of 310,000 active;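 active means compounds whose thallium flux B-score, printed positive for inhibition, exceeds three library SD while starting fluorescence stays within three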;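 further: channel opened by potassium depolarization with thallium stimulus after 20 min compound exposure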
KCNK3 block – human KCNK3 channel inhibition, primary screen; O14649; CHO-KCNK3 thallium flux, FluxOR fluorescence; stronger effect = lower value; B-score at 10 µM; 0.84% of 340,000 active; AID 602410;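 active means B-score under library mean minus 4 SD, starting fluorescence ratio at most library mean plus 5 SD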;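 further: more negative B-score means stronger inhibition of thallium flux through KCNK3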
Kir21 inh – Kir2.1 (mouse) channel inhibition. P35561. HEK293-Kir2.1, FluxOR thallium flux fluorescence; stronger effect = lower value. B-score at 10 µM. 0.85% of 310,000 active. AID 1672;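 active means fluorescence ratio B-score at or below minus 3 SD of library scores, with starting-brightness B-score within 2 SD, cut at about -4.2 in these data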;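 further: channel flux triggered by added potassium and thallium sulfate stimulus; B-score of peak minus minimum fluorescence over baseline after thallium stimulus; more negative B-score means stronger Kir2.1 block with less thallium influx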
Target sequence (P35561 whole entry, looked up): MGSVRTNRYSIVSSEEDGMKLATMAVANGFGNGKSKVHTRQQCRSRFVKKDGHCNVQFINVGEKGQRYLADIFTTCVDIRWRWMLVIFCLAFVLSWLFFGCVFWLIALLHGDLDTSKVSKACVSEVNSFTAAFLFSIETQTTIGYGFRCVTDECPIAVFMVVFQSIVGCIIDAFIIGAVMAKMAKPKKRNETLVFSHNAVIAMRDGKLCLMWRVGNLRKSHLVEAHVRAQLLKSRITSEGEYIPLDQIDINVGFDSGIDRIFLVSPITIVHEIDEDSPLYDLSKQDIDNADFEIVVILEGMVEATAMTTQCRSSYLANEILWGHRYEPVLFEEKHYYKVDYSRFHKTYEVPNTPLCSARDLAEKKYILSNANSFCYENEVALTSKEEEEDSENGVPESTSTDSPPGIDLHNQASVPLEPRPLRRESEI
Numbers without * were called inactive; i = inactive; . = no result given.

SMILES	hERG protect	KCNQ1 pot	KCNK9 block	KCNQ1 inh	KCNK3 block	Kir21 inh
CC(Nc1cc(N2CCNCC2)ccc1[N+](=O)[O-])c1ccccc1 (stereo not drawn)	-9	i	i	i	i	-7.5*
Cc1ccc(F)c(Oc2cc(NN3CCCCC3)c([N+](=O)[O-])cc2[N+](=O)[O-])c1	-9	i	-7.3*	i	i	-0.42
O=C(O)c1cc([N+](=O)[O-])ccc1NCCCc1ccccc1	-10	i	i	6*	i	-0.25
COc1ccc(COc2cc(-c3cccc(OC)c3)nc3ccc(NC(=O)c4cccnc4)cc23)cc1	-33	i	i	6*	i	1.6
COc1ccc(Cl)cc1NS(=O)(=O)c1cccc(C(=O)NCC(C)(C)N2CCOCC2)c1	.	.	.	.	-9*	.
COc1cccc(NC(=O)c2ccccc2-c2ccccc2)c1	-4	i	i	i	i	-4.2*
COc1ccc(OC)c(CCNC(=O)Cn2sc3nc(C)cc(C)c3c2=O)c1	-41	i	i	6*	.	-1.2
O=C(O)C1CCN(C(=O)CSc2nnc(-c3ccccc3)o2)CC1	.	.	.	.	i	.
Cc1cccc(-c2nnc(SCc3ccc(C#N)cc3)n2Cc2ccco2)c1	-17	i	i	i	i	-5.3*
Clc1ccccc1OCCN1CCCCC1	-3	i	i	i	i	0.04
COc1ccc(N2CCN(Cc3nc4sc(C)c(C)c4c(=O)[nH]3)CC2)cc1	-14	i	i	i	i	1.7
CC(CCc1ccccc1)NCc1cccc2ccccc12 (stereo not drawn)	-12	i	i	i	i	-9.7*
COCCNC(=O)CN(C(=O)Cn1nnc2ccccc21)c1ccc(C)cc1	-5	i	i	i	i	0.1
COc1cc(S(=O)(=O)N2CCCC3(CCCCC3)C2)ccc1-n1cnnn1	0	i	i	i	i	0
Cc1cccc(OCc2nnc(SCC(=O)N3c4ccccc4CCc4ccccc43)o2)c1	-15	i	i	i	i	-0.92
COc1ccc(NC(=O)CCC(=O)OCc2ccc(Br)cc2)cc1	-3	i	i	i	i	1.2
Cc1ccc(NC2=C(Cl)C(=O)OC2OC(C)C)c(C)c1 (stereo not drawn)	-8	i	i	i	i	-1.9
C=CCNCCCOc1ccc(C)cc1Br	-7	i	i	i	i	1
COc1ccc(C[C@H]2CN3C(=NC[C@H]3Cc3ccccc3)N2CCNC(=O)c2ccc(C)c(Br)c2)cc1	-27	i	i	7*	i	-7.3*
O=C(COC(=O)c1ccccc1NC(=O)c1ccco1)NCc1ccc2c(c1)OCO2	-5	i	i	i	i	-0.27
O=C(Nc1ccc(Cl)c(C(F)(F)F)c1)NC1CC2CCCC(C1)N2Cc1ccccc1 (stereo not drawn)	-30	i	i	13*	.	1.1
Cc1ccc(C(=O)/C=C2/NC(=O)CS2)cc1	-11	i	i	i	i	-1.1
c1ccc2c(c1)CCN(c1nc(CN3CCOCC3)nc3sc4c(c13)CCCC4)C2	-13	i	i	6*	i	-1
CCNC(=S)N1CCN(Cc2ccc3c(c2)OCO3)CC1	-6	i	i	i	i	1.7
Cc1nc2ccccc2c(=O)n1CCCN1CCOCC1	5.8*	i	i	i	i	-0.67
SMILES	hERG protect	KCNQ1 pot	KCNK9 block	KCNQ1 inh	KCNK3 block	Kir21 inh
FC(F)(F)Oc1ccc(NC(=S)Nc2ccc(OC(F)(F)F)cc2)cc1	-18	i	i	10*	i	1.4
Cc1cc(Cl)c(OCCOCCN2CCCC(C)C2)c(Br)c1 (stereo not drawn)	-24	i	i	i	i	-4.3*
COc1cc(CC(=O)NCCc2ccc(OCc3ccccc3)cc2)c([N+](=O)[O-])cc1OC	.	.	.	.	i	.
O=C(c1ccccc1)N1CCN(CC#CC2(O)CCCCC2)CC1	0	i	i	i	i	0.13
c1ccc(OCCn2c(-c3ccco3)nc3ccccc32)cc1	-13	i	i	i	i	0.41
O=C(Nc1ccccc1F)NC1CC1	5.8*	i	i	i	i	-0.47
O=C(O)C/C(=C\c1cc(Br)cs1)c1nc2ccccc2o1	6.1*	i	i	i	i	0.02
COc1ccc(C2(C(=O)NCCc3ccccc3)CCCC2)cc1	-15	i	i	i	i	-3.1
COc1ccc(OC)c(C(=O)NC(CC(N)=O)c2ccc(N3CCN(c4ccccc4)CC3)c([N+](=O)[O-])c2)c1 (stereo not drawn)	-4	i	i	i	i	-0.95
COc1cccc2[nH]c3c(N4CCc5ccccc5C4)ncnc3c12	-8	i	i	i	.	0.5
COc1ccccc1/C=C/C(=O)c1cc(Br)ccc1OC(=O)c1ccco1	5.0*	i	i	i	i	0.29
Cc1ccc(O)c(C(=O)CC(=O)c2cccc(F)c2)c1	-1	27*	i	i	i	-0.92
O=C(/C=C/c1cn(CC(O)CN2CCCCC2)c2ccccc12)c1ccccc1 (stereo not drawn)	-21	i	i	i	i	-4
CCn1cnc2c1c(=O)n(Cc1ccc(C(=O)OC)cc1)c(=O)n2Cc1ccccc1	-5	i	i	i	i	0.1
O=C(NC1CCCC1)c1cccc2c1C(=O)c1ccc(Cl)cc1S2(=O)=O	.	.	.	.	i	.
CN(C)CCNC(=O)/C(=C/c1ccc(-c2ccc(Cl)cc2)o1)NC(=O)c1ccccc1	-25	i	i	i	i	-1.6
O=C(O)CNC(=O)/C(=C\c1ccco1)NC(=O)c1ccco1	-1	i	i	i	i	3.2
O=C(CN(C1CCCCC1)S(=O)(=O)c1ccccc1)NCc1cccnc1	0	i	i	i	i	-0.71
Cc1ccsc1C(=O)OCC(=O)N1CCc2ccccc2C1	-13	i	i	i	i	0.3
Cc1ccc(C(C)NC(=O)c2cccs2)cc1 (stereo not drawn)	-6	i	i	i	i	-0.22
COc1cc(/C=C2\SC(=Nc3ccccc3)N(CCc3c[nH]c4ccccc34)C2=O)ccc1OC(C)C(=O)O (stereo not drawn)	-11	i	i	i	i	-0.32
Cc1ccc2[nH]c(=O)c(CN(CCCN(C)C)C(=S)NCCc3ccccc3)cc2c1	-9	10*	i	i	i	-3.3
Cc1cc(C)n(-c2nc3ccccc3nc2Nc2ccc3c(c2)OCO3)n1	-14	i	-7.3*	i	i	-1.8
O=S(=O)(NCc1ccccc1)c1ccc(Br)s1	-4	i	i	i	i	-2
